Data from ChEMBL document CHEMBL1629474, “Massive screening yields novel and selective Trypanosoma cruzi triosephosphate isomerase dimer-interface-irreversible inhibitors with anti-trypanosomal activity” (Eur J Med Chem, 2010).
Calls of active or inactive are those of the source. No rule for the calls is given here.

How the values were obtained:
Trypanosoma cruzi = assay: Antiparasitic activity against Trypanosoma cruzi T2 epimastigotes assessed as growth inhibition at 25 uM after 5 days; format: functional
Outline: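 Late-log epimastigotes were grown axenically at 28 °C in BHI-tryptose with 5% fetal calf serum and seeded at 2×10^6/mL in medium containing compound (DMSO stock; final DMSO ≤1%, 1% DMSO control). Growth was read as A590 at day 0 and day 5. Inhibition = {1 − [(Ap − A0p)/(Ac − A0c)]} × 100. Means of two experiments.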

[1] = Selectivity for Trypanosoma cruzi triosephosphate isomerase over human triosephosphate isomerase
[2] = target: Triosephosphate isomerase, glycosomal (Trypanosoma cruzi) (UniProt P52270); assay: Inhibition of Trypanosoma cruzi triosephosphate isomerase at 400 uM after 2 hrs
Triosephosphate isomerase, glycosomal (Trypanosoma cruzi), sequence (P52270 whole entry): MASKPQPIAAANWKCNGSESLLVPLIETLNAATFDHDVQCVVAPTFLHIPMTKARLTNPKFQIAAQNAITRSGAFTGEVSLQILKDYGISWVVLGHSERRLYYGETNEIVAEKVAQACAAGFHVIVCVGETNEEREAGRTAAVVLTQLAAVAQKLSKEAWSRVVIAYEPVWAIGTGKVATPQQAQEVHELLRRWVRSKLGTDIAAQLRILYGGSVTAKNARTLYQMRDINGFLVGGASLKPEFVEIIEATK
Outline: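 Recombinant E. coli-expressed enzyme, dialyzed into 100 mM triethanolamine/10 mM EDTA pH 7.4, was incubated with compound (DMSO stock) in 100 mM triethanolamine, 10 mM EDTA, pH 7.4, 10% DMSO at 36 °C for 2 h. An aliquot was then assayed for activity (glyceraldehyde 3-phosphate to dihydroxyacetone phosphate, α-glycerol phosphate dehydrogenase-coupled) with 5 ng enzyme. Irreversible inhibition was scored as loss of activity; means of two experiments.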

Row | Compound | Activity (Trypanosoma cruzi) | Ratio [1] | inhibition [2] [%]
1 | Cc1c(CNc2cccc3ccccc23)no[n+]1[O-] | Active | > 4 | 41
2 | NC(=O)N/N=C/C=C/c1ccc([N+](=O)[O-])o1 | Active | > 4 | 13
3 | COC(=O)/C=C/c1ccc2no[n+]([O-])c2c1 | Active | > 4 | 8
4 | C=CCNC(=S)N/N=C/c1ccc2c(c1)[n+]([O-])c(C)c(C)[n+]2[O-] | Active | > 4 | 42
5 | Cc1c(C)[n+]([O-])c2cc(C=O)ccc2[n+]1[O-] | Active | > 4 | 11
6 | [O-][n+]1onc2ccc(/C=N/O)cc21 | Active | > 4 | 27
7 | [O-][n+]1onc(-c2ccccc2)c1CN1CCSCC1 | Active | > 4 | 47
8 | CCCCNC(=O)N/N=C/c1ccc2no[n+]([O-])c2c1 | Active | > 4 | 38
9 | O=c1c2cc([N+](=O)[O-])ccc2n2n1CCOCC2 | Active | > 4 | 12
10 | C=C(C)CNC(=O)N/N=C/c1ccc([N+](=O)[O-])o1 | Active | > 4 | 6
11 | Cc1no[n+]([O-])c1/C=N/NC(N)=O | Active | > 4 | 2
12 | Cc1nnc[n+]([O-])c1/C=C/c1ccc([N+](=O)[O-])o1 | Active | > 4 | 38
13 | CCCCCCCCOC(=O)N/N=C/C=C/c1ccc([N+](=O)[O-])o1 | Active | > 4 | 0
14 | CCCN(CCC(C)C1CC=C(C)CC1)Cc1ccc2c(c1)=[N+]([O-])C(C)(C)[N+]=2[O-] (stereo not drawn) | Active | > 4 | 4
15 | CC1(C)[N+]([O-])=c2ccc(CN3CCN(C/C=C/c4ccccc4)CC3)cc2=[N+]1[O-] | Active | > 4 | 31
16 | O=S(=O)(/C=C/c1ccc2no[n+]([O-])c2c1)c1ccc(F)cc1 | Active | > 4 | 15
17 | N#Cc1c(N)[n+]([O-])c2ccc(CN3CCN(C/C=C/c4ccccc4)CC3)cc2[n+]1[O-] | Active | > 4 | 18
18 | Cc1n(O)c2ccc(Br)cc2[n+]1[O-] | Active | > 4 | 4
19 | C=CCNC(=S)N/N=C/c1ccc2no[n+]([O-])c2c1 | Active | > 4 | 14
20 | CC(=O)Oc1c(C)c(C)c2c(c1C)CCC(C)(C(=O)NCCOc1c(S(=O)(=O)c3ccccc3)no[n+]1[O-])O2 (stereo not drawn) | Active | > 4 | 25
21 | CCCCNC(=O)N/N=C/C=C/c1ccc([N+](=O)[O-])o1 | Active | > 4 | 1
22 | O=[N+]([O-])c1ccc(/C=N/NC(=S)Nc2ccccc2)o1 | Active | > 4 | 17

Row | Compound | Activity (Trypanosoma cruzi) | Ratio [1] | inhibition [2] [%]
23 | CC1(C)[N+]([O-])=c2ccc(C3OCCO3)cc2=[N+]1[O-] | Active | > 4 | 36
24 | COc1ccc(C=O)cc1-c1cc(C=O)ccc1O | Active | > 4 | 32
25 | CNC(=S)N/N=C/C=C/c1ccc([N+](=O)[O-])o1 | Active | > 4 | 9
26 | O=Cc1cccc(OCCCN2C(=O)c3ccccc3C2=O)c1 | Active | > 4 | 0
27 | O=[N+]([O-])c1ccc2c(c1)[n+]([O-])c1n2CCC1 | Active | > 4 | 35
28 | CCCCNS(=O)(=O)NCCCC | Active | > 4 | 0
29 | CC(=O)CC(=O)Nc1ccccc1 | Active | > 4 | 17
30 | C=CCNC(=S)N/N=C/c1ccc2c(c1)[n+]([O-])c(C#N)c(N)[n+]2[O-] | Active | > 4 | 45
31 | O=C(/C=C/c1ccc([N+](=O)[O-])o1)NCCCl | Active | > 4 | 13
32 | [O-][n+]1onc(-c2ccccc2)c1CNc1ccc(Br)cc1 | Active | > 4 | 48
33 | CC1(C)[N+]([O-])=c2ccc(COc3ccc(C=O)cc3)cc2=[N+]1[O-] | Active | > 4 | 26
34 | Cc1nnc(C)[n+]([O-])c1/C=C/c1ccc(N(C)C)cc1 | Active | > 4 | 26
35 | N#Cc1c2ccccc2[n+]([O-])n1-c1cccc2ccccc12 | Active | > 4 | 16
36 | CCCCNC(=O)/C=C/c1ccc([N+](=O)[O-])o1 | Active | > 4 | 25
37 | O=C(/C=C/c1ccc([N+](=O)[O-])o1)N1CCN(C/C=C/c2ccccc2)CC1 | Active | > 4 | 0
38 | COCCNC(=O)N/N=C/c1ccc([N+](=O)[O-])s1 | Active | > 4 | 15
39 | COc1ccc(/C=C/c2c(C)nnc[n+]2[O-])cc1 | Active | > 4 | 11
40 | Cc1nnc[n+]([O-])c1/C=C/c1ccc2c(c1)OCO2 | Active | > 4 | 40
41 | N#Cc1c2ccccc2[n+]([O-])n1-c1ccc2ccccc2c1 | Active | > 4 | 19
42 | O=C(NCCc1ccccc1)N/N=C/c1ccc2no[n+]([O-])c2c1 | Active | > 4 | 38
43 | [O-][n+]1onc2ccc(/C=C/[S+]([O-])c3ccccc3)cc21 (stereo not drawn) | Active | > 4 | 28
44 | NC(=O)N/N=C/c1ccc2no[n+]([O-])c2c1 | Active | > 4 | 73

Row | Compound | Activity (Trypanosoma cruzi) | Ratio [1] | inhibition [2] [%]
45 | COc1ccc(NCc2c(-c3ccccc3)no[n+]2[O-])cc1 | Active | > 4 | 39
46 | [O-][n+]1onc2ccc(CSCCO)cc21 | Active | > 4 | 0
47 | [O-][n+]1onc(-c2ccccc2)c1CN1CCN(c2ncccn2)CC1 | Active | > 4 | 8
48 | CSc1ccc(/C=C/C(=O)c2ccccc2)cc1 | Active | > 4 | 14
49 | O=[N+]([O-])c1ccc(N2CCSCC2)c([N+](=O)[O-])c1 | Active | > 4 | 20
50 | O=C(/C=C/c1ccccc1)c1ccccc1 | Active | > 4 | 33
51 | COCCNC(=O)N/N=C/c1ccc2no[n+]([O-])c2c1 | Active | > 4 | 3
52 | O=[N+]([O-])c1ccc(N2CCOCC2)c([N+](=O)[O-])c1 | Active | > 4 | 19
53 | CCCCCCNS(=O)(=O)NCCCCCC | Active | > 4 | 0
54 | O=C(Oc1ccccc1)N1CCN(C/C=C/c2ccccc2)CC1 | Active | > 4 | 21
55 | O=C1CC(=O)N(CCc2ccccc2)S(=O)(=O)N1CCc1ccccc1 | Active | > 4 | 0
56 | O=[N+]([O-])c1ccc2c(c1)c(OCc1ccccc1)nn2CCCCCN1CCCCC1 | Active | > 4 | 0
57 | Oc1ccc(N/C(S)=N/c2ccccc2)cc1 | Active | > 4 | 24
58 | C=CCNC(=S)N/N=C/c1ccc2c(c1)=[N+]([O-])C(C)(C)[N+]=2[O-] | Active | > 4 | 33
59 | CN(C)CCCNS(=O)(=O)NCCCN(C)C | Active | > 4 | 0
60 | O=C(CCl)Oc1ccc2c(c1)[n+]([O-])c1cc(Br)ccc1[n+]2[O-] | Active | > 4 | 50
61 | [O-][N+]1=c2cc(Cl)c(Cl)cc2=[N+]([O-])C12CCCC2 | Active | > 4 | 56
62 | CCCCCCNC(=O)N/N=C/c1c(-c2ccccc2)no[n+]1[O-] | Active | > 4 | 4
63 | CC1(C)[N+]([O-])=c2ccc(/C=C/c3ccccc3)cc2=[N+]1[O-] | Active | > 4 | 0
64 | COCCNC(=O)/C=C/c1ccc([N+](=O)[O-])o1 | Active | > 4 | 0
65 | [O-][n+]1onc2ccc(C=Cc3ccc(Br)cc3)cc21 | Active | > 4 | 22
66 | CN(CCCN(C)Cc1cccc2ccccc12)Cc1cccc2ccccc12 | Active | > 4 | 55
